Experimental data published in ChEMBL document CHEMBL1135822, “Novel potent AMPA/kainate receptor antagonists: synthesis and anticonvulsant activity of a series of 2-[(4-alkylsemicarbazono)-(4-amino-phenyl)methyl]-4,5-methylenedioxyphenylacetic acid alkyl esters” (J Med Chem, 2002).

Assays:
[1] = Protective index as the ratio of TD50 to ED50 (from the clonic phase of the audiogenic seizures).; conditions: for selectivity ratio: read-out: PI
Summary of the method: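 Ratio of rotarod TD50 to ED50 from the clonic phase of audiogenic seizures in DBA/2 mice, both after ip dosing.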

[2] = species on record: Rattus norvegicus; test: Percentage reduction of ATPA evoked currents at a concentration of 100 uM in cerebellar neurons
[3] = Partition coefficient (logP); assay type: physicochemical; conditions: octanol/water
Summary of the method: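 log P calculated with XLOGP 2.0, not measured.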

[4] = species on record: Mus musculus; test: Anticonvulsant activity against audiogenic seizures in DBA/2 mice in clonic phase.; assay type: functional
Summary of the method: (§1)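 DBA/2 mice (8–12 g, 22–25 days), groups of 10, given ip doses of 3.3–200 µmol/kg in 50% DMSO/50% saline. Auditory stimulation 30 min later after 60 s habituation under a dome. Incidence of each seizure phase scored. ED50 by Litchfield–Wilcoxon, at least 32 animals, 95% confidence limits.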

[5] = Anticonvulsant activity against audiogenic seizures in DBA/2 mice in tonic phase; assay type: functional; conditions: Mus musculus; summary of the method: as §1
[6] = Toxicity assessed by Rotarod test (locomotor deficit) in mice.; assay type: organism-based; conditions: mouse, in vivo
Summary of the method: (§2)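 Male Swiss mice (20–26 g), groups of 10, trained on a 3-cm rotarod at 8 rpm. Tested 30 min after ip dosing; impairment defined as failure to stay on for 2 min. TD50 by Litchfield–Wilcoxon, at least 32 animals, 95% confidence limits.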

[7] = Percentage reduction of KA (kainate) evoked currents at a concentration of 100 uM in cerebellar neurons; assay type: functional
Summary of the method: (§3)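 Whole-cell voltage clamp of rat cerebellar granule neurons cultured 7 days (7–8-day-old Sprague–Dawley pups; Ara-C 10 µM from 24 h). External solution pH 7.4. KA or ATPA and test agent all applied at 100 µM by Y-tube, DMSO final below 1%. Mean ± SE of at least 10 cells.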

[8] = Percentage reduction of ATPA evoked currents at a concentration of 100 uM in cerebellar neurons; assay type: functional; summary of the method: as §3
[9] = species on record: Rattus norvegicus; test: Percentage reduction of KA (kainate) evoked currents at a concentration of 100 uM in cerebellar neurons
[10] = species on record: Mus musculus; test: Anticonvulsant activity against PTZ induced seizures in swiss mice in clonic phase (95% confidence limits); assay type: functional
[11] = species on record: Mus musculus; test: Anticonvulsant activity against MES induced seizures in swiss mice in tonic phase (95% confidence limits); assay type: functional
Summary of the method: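 Swiss mice dosed ip in 50% DMSO/50% saline, then shocked via ear-clip electrodes (50 mA, 20 ms pulse width, 35 Hz, 400 ms). Protection defined as abolition of tonic hindlimb extension. Four to five doses, 8–10 mice each; ED50 by Litchfield–Wilcoxon with 95% confidence limits.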

[12] = tested on: Mus musculus; test: Anticonvulsant activity against KA induced seizures in DBA/2 mice at a dose of 32 mg/kg at CD97 after intraperitoneal administration (95% confidence limits); assay type: functional; conditions: ip
[13] = tested on: Mus musculus; test: Anticonvulsant activity against audiogenic seizures in DBA/2 mice in clonic phase after 45 min intraperitoneal administration (95% confidence limit in parentheses)**indicates p<0.01; assay type: functional; conditions: ip, 0.75 h
Summary of the method: (§4)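 DBA/2 mice (8–12 g, 22–25 days old), genetically sound-susceptible, groups of 10. Dosed ip (0.1 mL/10 g) as fresh solution in 50% DMSO/50% saline, doses 3.3-200 μmol/kg; auditory stimulation after 60 s habituation under dome, at 30 min (time-course: 15–120 min post-dose).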

[14] = species on record: Rattus norvegicus; test: Percentage reduction of ATPA evoked currents at a concentration of 100 uM in cerebellar neurons; remark: listed apart in the source
[15] = tested on: Mus musculus; test: Anticonvulsant activity against AMPA induced seizures in DBA/2 mice after intracerebro ventricular administration at the CD97 for clonus (9.7 nmol) (95% confidence limits); assay type: functional; conditions: central
[16] = tested on: Mus musculus; test: Anticonvulsant activity against audiogenic seizures in DBA/2 mice in clonic phase after 30 min intraperitoneal administration (95% confidence limit in parentheses)**indicates p<0.01; assay type: functional; conditions: ip, 0.5 h; summary of the method: as §4
[17] = tested on: Mus musculus; test: Anticonvulsant activity against audiogenic seizures in DBA/2 mice in clonic phase after 60 min intraperitoneal administration (95% confidence limit in parentheses)**indicates p<0.01; assay type: functional; conditions: ip, 1 h; summary of the method: as §4
[18] = Locomotion assessed by Rotarod test in mice; assay type: organism-based; conditions: mouse, in vivo; summary of the method: as §2
[19] = tested on: Mus musculus; test: Anticonvulsant activity against audiogenic seizures in DBA/2 mice in clonic phase after 15 min intraperitoneal administration (95% confidence limit in parentheses); assay type: functional; conditions: ip, 0.25 h
Summary of the method: (§5)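 Time course: DBA/2 mice (8–12 g, 22–25 days) dosed ip in 50% DMSO/50% saline and challenged with sound 15 to 120 min after dosing. Clonic phase scored; ED50 in µmol/kg by Litchfield–Wilcoxon with 95% confidence limits. Between-compound differences at each time by Litchfield–Wilcoxon (*p<0.05, **p<0.01).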

[20] = tested on: Mus musculus; test: Anticonvulsant activity against AMPA induced seizures in DBA/2 mice after intracerebro ventricular administration at the CD97 for tonus (11.7 nmol) (95% confidence limits); assay type: functional; conditions: central
[21] = tested on: Mus musculus; test: Anticonvulsant activity against audiogenic seizures in DBA/2 mice in clonic phase after 90 min intraperitoneal administration (95% confidence limit in parentheses)*indicates p<0.05; assay type: functional; conditions: ip, 1.5 h; summary of the method: as §5
[22] = tested on: Mus musculus; test: Anticonvulsant activity against audiogenic seizures in DBA/2 mice in clonic phase after 120 min intraperitoneal administration (95% confidence limit in parentheses); assay type: functional; conditions: ip, 2 h; summary of the method: as §5
[23] = species on record: Mus musculus; test: Anticonvulsant activity against audiogenic seizures in DBA/2 mice in tonic phase (95% confidence limit in parentheses); assay type: functional; summary of the method: as §4
[24] = Protective index as the ratio of TD50 value to that of ED50 value (from the clonic phase of the audiogenic seizures).; assay type: functional
Summary of the method: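 PI = TD50/ED50. TD50 from rotarod (3 cm, 8 rpm; failure to stay on for 2 min) in male Swiss mice 30 min after ip dosing; ED50 from clonic phase of audiogenic seizures in DBA/2 mice 30 min after ip dosing (50% DMSO/saline). Both by Litchfield–Wilcoxon, ≥32 animals each.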

[25] = species on record: Rattus norvegicus; test: Percentage reduction of KA (kainate) evoked currents at a concentration of 100 uM in cerebellar neurons; remark: listed apart in the source

Row | SMILES | logP ([3]; read-out: logP) | selectivity ratio [1] | ED50 [4] | ED50 [5] | TD50 [6] | further results
1 | Nc1ccc(C2=NNC(=O)Cc3cc4c(cc32)OCO4)cc1 | 2.58 | 6.3 |  |  |  | Reduction [2]: 94%
2 | CCCOC(=O)Cc1cc2c(cc1/C(=N/NC(=O)NC)c1ccc(N)cc1)OCO2 | 3.24 | 3.8 | 18 µmol/kg | 8.93 µmol/kg | 68.5 µmol/kg | 
3 | CCNC(=O)N/N=C(\c1ccc(N)cc1)c1cc2c(cc1CC(=O)OC)OCO2 | 2.89 | 3.7 | 30.3 µmol/kg | 32.8 µmol/kg | 113 µmol/kg | 
4 | CCCCOC(=O)Cc1cc2c(cc1/C(=N/NC(=O)NC)c1ccc(N)cc1)OCO2 | 3.81 | 2.7 | 66.2 µmol/kg | 39.8 µmol/kg | 179 µmol/kg | 
5 | CCOC(=O)Cc1cc2c(cc1/C(=N/NC(=O)NC)c1ccc(N)cc1)OCO2 | 2.89 | 3.3 | 28.8 µmol/kg | 10.9 µmol/kg | 95.1 µmol/kg | 
6 | CCNC(=O)N/N=C(\c1ccc(N)cc1)c1cc2c(cc1CC(=O)OCC)OCO2 | 3.31 | 2.7 | 84.4 µmol/kg | 60.8 µmol/kg | 227 µmol/kg | 
7 | CNC(=O)N/N=C(\c1ccc(N)cc1)c1cc2c(cc1CC(=O)OC)OCO2 (stereo in doubt; 10) |  |  |  |  |  | Reduction [9]: 60%; ED50 [10]: 14.7 µmol/kg; ED50 [11]: 15.7 µmol/kg; ED50 [12]: 16.6 µmol/kg; ED50 [13]: 7.75 µmol/kg; Reduction [14]: 75%; ED50 [15]: 13.9 µmol/kg; ED50 [16]: 7.87 µmol/kg; ED50 [17]: 10.2 µmol/kg; PI [1]: 3.6; TD50 [18]: 28.3 µmol/kg; ED50 [19]: 24.1 µmol/kg; ED50 [20]: 8.9 µmol/kg; ED50 [21]: 25.5 µmol/kg; ED50 [22]: 36.8 µmol/kg; ED50 [23]: 4.62 µmol/kg; logP [3]: 2.46
8 | CCCCNC(=O)N1N=C(c2ccc(N)cc2)c2cc3c(cc2CC1=O)OCO3 | 3.34 | 2.8 |  |  | 108 µmol/kg | 
9 | CCCNC(=O)N1N=C(c2ccc(N)cc2)c2cc3c(cc2CC1=O)OCO3 | 2.77 | 2.6 |  |  | 182 µmol/kg | 
10 | CNC(=O)N1N=C(c2ccc(N)cc2)c2cc3c(cc2CC1=O)OCO3 | 1.99 |  |  |  |  | TD50 [18]: 48.6 µmol/kg; PI [24]: 3.9; Reduction [2]: 50%
11 | CCCCNC(=O)N/N=C(\c1ccc(N)cc1)c1cc2c(cc1CC(=O)OC)OCO2 | 3.81 | 2.9 | 65 µmol/kg | 38.2 µmol/kg | 188 µmol/kg | 
12 | CCCOC(=O)Cc1cc2c(cc1/C(=N/NC(=O)NCC)c1ccc(N)cc1)OCO2 | 3.67 | 3.4 | 55.5 µmol/kg | 40.3 µmol/kg | 187 µmol/kg | 
13 | CCCCOC(=O)Cc1cc2c(cc1/C(=N/NC(=O)NCC)c1ccc(N)cc1)OCO2 | 4.24 | 2.2 | 53.1 µmol/kg | 38.7 µmol/kg | 117 µmol/kg | 
14 | CC1=NN=C(c2ccc(N)cc2)c2cc3c(cc2C1)OCO3 [GYKI-52466] | 3.51 | 2.1 |  |  |  | Reduction [25]: 47%; Reduction [2]: 45%
15 | CCNC(=O)N1N=C(c2ccc(N)cc2)c2cc3c(cc2CC1=O)OCO3 | 2.41 | 3.8 |  |  | 134 µmol/kg | 
16 | CCCNC(=O)N/N=C(\c1ccc(N)cc1)c1cc2c(cc1CC(=O)OC)OCO2 | 3.24 | 3.1 | 57.1 µmol/kg | 42.8 µmol/kg | 177 µmol/kg | 

Continued, in another order:

Row | logP ([3]; read-out: logP) | SMILES | selectivity ratio [1] | ED50 [4] | ED50 [5] | TD50 [6] | further results
17 | 2.99 | CNC(=O)N/N=C(\c1ccc(N)cc1)c1cc2c(cc1CC(=O)OC)OCO2 (stereo in doubt; 29) | 3.7 | 10.4 µmol/kg | 9.51 µmol/kg | 38.6 µmol/kg | 
18 | 2.23 | CNC(=O)NC(=O)Cc1cc2c(cc1Cc1ccc(N)cc1)OCO2 | 3.6 | 9.28 µmol/kg | 7.65 µmol/kg | 33.3 µmol/kg | Reduction [7]: 54%; Reduction [8]: 32%
19 | 1.82 | CNC(=O)NC(=O)Cc1cc2c(cc1C(=O)c1ccc(N)cc1)OCO2 | 3.4 | 39.5 µmol/kg | 28.9 µmol/kg | 134 µmol/kg | 
20 | 1.09 | CNC(=O)NC(=O)Cc1ccc2c(c1)OCO2 | 2.5 | 87.8 µmol/kg | 74.4 µmol/kg | 219 µmol/kg | 
21 | 2.68 | COC(=O)Cc1cc2c(cc1Cc1ccc(N)cc1)OCO2 | 3.1 | 54.3 µmol/kg | 47.7 µmol/kg | 169 µmol/kg | 
